Screening results (PubChem)
The sample as a whole holds a higher share of hits than the screen did.
p-CIP stab down – compounds decreasing mouse p/CIP protein stability | Q05BA5 | decrease of EGFP signal, % at 10 µM | F442A p/CIP-EGFP cells, EGFP fluorescence, 16 h | 0.01% of 290,000 active;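 active = EGFP signal decrease of at least 30% at 10 µM or well 3 SD below plate mean, unless failing retest; inactive = the rest, including hits failing retest or dose response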
Dynein transport – blocks dynein driven cargo transport along microtubules; 3617.4 mouse cells, GR-EGFP nuclear translocation imaging; test concentration mostly 20 µM; stimulated with dexamethasone, 1 µM; stronger effect = lower value; z-score, hits read low; 0.47% of 220,000 active; AID 1381;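 active = plate z-score of nuclear minus cytoplasmic receptor signal below a set negative limit, without overly bright fluorescence or cell loss, cut at about -3.5 in these data, passing the limit was not always enough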;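 also: z-score of nuclear minus cytoplasmic ring GR-EGFP intensity difference per well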
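Buffer or medium: tet-free, stripped-serum medium; Also added: dexamethasone, 1.0 µM final; Technique: high-content fluorescence imaging after fixation; Times: 48 h induction, 1 h compound, 30 min dex at 37 °C; Read-out: per-cell GR-EGFP intensity, nucleus versus surrounding cytoplasmic ring, well-averaged.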
UPR XBP1 act – adaptive UPR (XBP1) activation. CHO-XBP1 luciferase reporter, IRE1-XBP1 UPR activation, luminescence; percent of tunicamycin response, DMSO as zero. activation, % at 20 µM. 0.33% of 330,000 active. AID 463104;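 active = versus positive control, 20 µM dose yields 30% or more activation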
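Material: CHO-XBP1 cells stably carrying IRE1-XBP1-driven luciferase reporter | Medium: F12 with 10% serum | Compound dosing: 20 µM single concentration, DMSO 1% | Incubation: Overnight seeding at 37 °C, 6 h compound treatment at 37 °C | Detection: Steady-Glo luminescence read | Read-out basis: % activation of reporter signal versus tunicamycin and DMSO controls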
UPR CHOP act – apoptotic UPR (CHOP) activation | 0.34% of 330,000 active | activation, % at 10 µM | AID 449763 | CHO-CHOP luciferase reporter, luminescence; percent of tunicamycin response over DMSO baseline;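 active = at 10 µM dose, activation of 40% or more, normalized to positive control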
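Assay system: CHO-CHOP cells, stable luciferase reporter of PERK-eIF2a-CHOP signalling / Buffer or medium: F12 plus 10% serum / Compound dosing: one dose, 10 µM in 0.5% DMSO / Times: 6 h compound treatment, 37 °C / Technique: luciferase luminescence / Read-out: % reporter activation, DMSO baseline versus tunicamycin full activation / Benchmarks: tunicamycin and DMSO controls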
CHOP inhibitor – blocks CHOP induction under ER stress. inhibition, % at 10 µM. AID 2732. CHO-K1 CHOP-promoter luciferase, tunicamycin-induced, 15-18 h. 3.8% of 220,000 active;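 active = compounds that reduced the stress-induced luciferase reporter signal by more than about 70% of percent inhibition, limit read from the data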
B2AR ag – activates human beta-2 adrenergic receptor causing internalization; response, % (no concentration beside the values); 0.43% of 340,000 active; AID 504454; Am2.2-beta2AR cells, FAP receptor internalization, flow cytometry;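 active = response above a set limit, near 3 SD of response in nonfluorescent compounds, cut at about 42% in these data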
Dynein confirm – dynein cargo transport inhibition, confirmation; shares compounds with Dynein transport; 3617.4 GR-EGFP nuclear translocation imaging, dexamethasone-induced; calls only at 20 µM; 69% of 1,000 active;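 active = inhibition of receptor movement into the nucleus at or above a set limit in both runs, with normal cell brightness and cell count; inconclusive = limit reached in only one run, brightness and count normal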;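 also: dexamethasone at 1 µM final in well for 30 min; nuclear minus cytoplasmic GR-EGFP mean intensity difference in channel 2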
CHOP confirm – confirmation of CHOP induction inhibitors; shares compounds with CHOP inhibitor; CHO-CHOP promoter luciferase reporter, tunicamycin-induced, luminescence; inhibition, % at 10 µM; 45% of 2,100 active;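 active = mean of three repeat readings of reporter signal inhibition above a set limit, cut at about 70% in these data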
CHOP UPR conf – apoptotic UPR (CHOP) activation, confirmed | shares compounds with UPR CHOP act | CHO-CHOP cells, CHOP-luciferase reporter luminescence; percent of tunicamycin response, DMSO as zero | activation, % at 10 µM | 64% of 1,000 active; in the data active = activation above about 33%
Each line names hits and unclear results; the compound was inactive in the other large screens (follow-up assays come after a bar, where shown); ! = a repeat was not active.

O=C1NC(=O)N(c2ccc3c(c2)OCO3)C(=O)/C1=C/c1cccs1	CHOP inhibitor 106, B2AR ag 45 | CHOP confirm inactive
O=C1NC(=O)N(c2ccc3c(c2)OCO3)C(=O)/C1=C/c1ccsc1	none
C[C@H]1CC[C@@H]2[C@@H](C)[C@H]3[C@H](C[C@H]4[C@@H]5CC=C6C[C@@H](O[C@@H]7O[C@H](CO)[C@H](O)[C@H](O[C@@H]8O[C@H](CO)[C@@H](O)[C@H](O)[C@H]8O)[C@H]7O[C@@H]7O[C@@H](C)[C@H](O)[C@@H](O)[C@H]7O)CC[C@]6(C)[C@H]5CC[C@]34C)N2C1	CHOP inhibitor 106 | CHOP confirm inactive
CCCCOC(=O)C1=C(N)OC2=C(C(=O)CCC2)[C@]12C(=O)N(C)c1ccccc12	none
O=C(NC(=C(Cl)Cl)P(=O)(c1ccccc1)c1ccccc1)c1ccccc1	none
Cc1ccsc1C(=O)C1CCCN(CCO)C1 (stereo not drawn)	none
O=C(COc1ccccc1)N1CCN(C2CC3CCC2C3)CC1 (stereo not drawn)	none
Clc1ccc(CSC(Cn2ccnc2)c2ccc(Cl)cc2Cl)cc1 (stereo not drawn)	CHOP inhibitor 108 | CHOP confirm inactive
COc1ccc(C(=O)OC2CC3CCC(C2)[N+]3(C)[O-])cc1OC (stereo not drawn)	none (no result: Dynein transport, CHOP inhibitor)
N#CCP(=S)(c1ccccc1)c1ccccc1	none
CCN(CC)c1ccc(C=C2C(=O)NC(=S)NC2=O)cc1	Dynein transport -5.1, UPR CHOP act 222, B2AR ag 51 | Dynein confirm inconclusive | CHOP UPR conf 135
O=C1NC(=O)N(Cc2ccco2)C(=O)/C1=C/C=C/c1ccco1	Dynein transport -3.8, CHOP inhibitor 108, B2AR ag 85 | Dynein confirm inconclusive | CHOP confirm 140
C=C1C(=O)O[C@H]2[C@H]1[C@H](OC(=O)CC(=O)O[C@@H]1C[C@@H](C)[C@@H]3C=CC(=O)[C@@]3(C)[C@H]3OC(=O)C(=C)[C@H]13)C[C@@H](C)[C@H]1C=CC(=O)[C@]12C	none
O=c1[nH]c(CN2CCNCC2)nc2ccccc12	CHOP inhibitor 98 | CHOP confirm inactive
Cc1ccc(N2C(=O)NC(=O)/C(=C\C=C\c3ccco3)C2=O)cc1	Dynein transport -5.1, CHOP inhibitor 106, B2AR ag 69 | Dynein confirm active | CHOP confirm 132
O=C1NC(=O)N(Cc2ccccc2)C(=O)/C1=C\C=C\c1ccco1	Dynein transport -4.4, UPR CHOP act 161, CHOP inhibitor 91, B2AR ag 67 | Dynein confirm active | CHOP UPR conf 186
C[C@H](N)CN1CCc2ccc(Br)cc21	none (no result: p-CIP stab down, Dynein transport)
CC(C)OCCCNC(=O)c1c(N)n(Cc2cccs2)c2nc3ccccc3nc12	CHOP inhibitor 105 | CHOP confirm inactive
O=C1NCN(c2ccccc2)C12CCNCC2	CHOP inhibitor 101 | CHOP confirm inactive
Cc1ccc(/C=C2\C(=O)NC(=O)N(Cc3ccccc3Cl)C2=O)o1	CHOP inhibitor 105, B2AR ag 59 | CHOP confirm inactive
CCCCCCCn1c(=O)c(C(=O)Nc2cnccn2)c(O)c2ccccc21	CHOP inhibitor 98 | CHOP confirm 116
O=[N+]([O-])CCO	none (no result: p-CIP stab down, Dynein transport, CHOP inhibitor)
Cc1ccc(N2C(=O)NC(=O)/C(=C\C=C\c3ccco3)C2=O)cc1C	Dynein transport -5.6, CHOP inhibitor 110, B2AR ag 60 (no result: UPR XBP1 act, UPR CHOP act) | Dynein confirm active | CHOP confirm 104
CNc1ccc2oc(C[C@H]3O[C@@]4(CC[C@H]3C)O[C@H]([C@H](C)C(=O)c3ccc[nH]3)[C@H](C)C[C@H]4C)nc2c1C(=O)O	CHOP inhibitor 106! | CHOP confirm 129
Cc1ccc2c(c1)CC1(CN2C)C(=O)NC(=O)N(CCC2=CCCCC2)C1=O (stereo not drawn)	CHOP inhibitor 107 | CHOP confirm inactive
COCCCNC(=O)c1c(N)n(Cc2ccco2)c2nc3ccccc3nc12	none
C/C(=N\Nc1ccccc1)c1c(O)n(Cc2ccccc2)c(=O)[nH]c1=O	none
O=C1NC(=O)N(Cc2ccccc2)C(=O)/C1=C/c1cnc(-c2ccccc2)nc1	none
CN(C)CCN(CC1CCCN(Cc2ccccc2F)C1)C(=O)Cc1c(F)cccc1F (stereo not drawn)	none (no result: Dynein transport, CHOP inhibitor)
Cc1ccsc1C(=O)C1CCCN(Cc2cc(C(C)C)n[nH]2)C1 (stereo not drawn)	none
O=C1CC(N2CCC(n3c(=O)[nH]c4ccccc43)CC2)C(=O)N1c1ccc(F)cc1 (stereo not drawn)	none
C=C1C(=O)O[C@@H]2C[C@@H](C)[C@@H]3C4OC4C(=O)[C@@]3(C)[C@@H](O)[C@H]12 (stereo partly drawn)	Dynein transport -3.8, CHOP inhibitor 107, B2AR ag 43 | CHOP confirm 110
C/C(=C\c1ccc(N(C)C)cc1)[N+](=O)[O-]	Dynein transport -4.5, UPR CHOP act 224 | Dynein confirm active | CHOP UPR conf 150
O=c1[nH]c2ccccc2n1C1CCN(CCCC(c2ccc(F)cc2)c2ccc(F)cc2)CC1	none | CHOP confirm 117
CCOP(=O)(OCC)C(NC(=O)c1ccccc1C)C(Cl)(Cl)Cl (stereo not drawn)	none
CCCNc1nc(OC)nc(N2CC3CC(C2)c2cccc(=O)n2C3)n1 (stereo not drawn)	none
COCCn1c(O)c(/C=N/NC(=O)CSC(=S)N2CCCC2)c(=O)[nH]c1=S	none (no result: p-CIP stab down, Dynein transport, CHOP inhibitor)
Cc1ccc(/C=C2\C(=O)NC(=O)N(CCc3ccc(F)cc3)C2=O)o1	CHOP inhibitor 105 | CHOP confirm inactive
CCOC(=O)c1c(C)n(Cc2ccco2)c2c1cc(O)c1ccccc12	CHOP inhibitor 101 | CHOP confirm inactive
CN1/C(=C\C=C\C2=[N+](C)c3ccc4ccccc4c3C2(C)C)C(C)(C)c2ccccc21	CHOP inhibitor 108 (no result: B2AR ag) | CHOP confirm 125
Cc1cc(OCC(=O)NCc2ccncc2)c2c3c(c(=O)oc2c1)CCCC3	none (no result: Dynein transport, CHOP inhibitor)
COC(=O)C1=C(c2cccc(OCc3ccccc3)c2)C[C@@H]2CC[C@H]1N2C(=O)NCc1ccccc1	none (no result: p-CIP stab down, Dynein transport, CHOP inhibitor)
